Assay results: ChEMBL document CHEMBL1151695, “Design, synthesis and preliminary pharmacological evaluation of new analogues of DM232 (unifiram) and DM235 (sunifiram) as cognition modulators” (Bioorg Med Chem, 2008)
The source made the active and inactive calls. The calls are words filed in the database; no cut-off is given here.

How the values were obtained:
[1] = system: Mus musculus; test: Effect on passive avoidance in mouse assessed as latency time to enter dark room in retention session at 0.01 mg/kg, ip treated 20 mins before training session; type: functional; details: route intraperitoneal
Outline: (§1)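 Same step-through passive avoidance without scopolamine. Punishment is a 40 cm fall into 10 °C water on entering the dark room. Mice not entering within 60 s at training were excluded. Compound given ip at 1:10 dilution steps, 20 min before training, in saline or saline/DMSO 4:1. Controls received an extra saline injection right after training. Latency to enter the dark room recorded at training and at next-day retention.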

[2] = species on record: Mus musculus; test: Effect on passive avoidance in mouse treated 20 mins before training session; type: functional; details: read-out: MED; outline: as §1
[3] = system: Mus musculus; test: Effect on passive avoidance in mouse assessed as latency time to enter dark room in training session at 0.01 mg/kg, ip treated 20 mins before training session; type: functional; details: route intraperitoneal; outline: as §1
[4] = system: Mus musculus; test: Antiamnesic activity in scopolamine-induced mouse assessed as latency time to enter dark room in retention session at 10 mg/kg, ip treated 20 mins before training session by passive avoidance test; type: functional; details: route intraperitoneal
Outline: (§2)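 Step-through passive avoidance in mice: lit and dark compartments joined by a guillotine door. Entering the dark side drops the mouse 40 cm into 10 °C water, a non-painful punishment. Mice not entering within 60 s at training were excluded. Compound given ip at 1:10 dilution steps […], 20 min before training. Vehicle was saline or saline/DMSO 4:1. Scopolamine 1.5 mg/kg ip immediately after punishment. Retention tested next day. MED is the lowest dose reversing amnesia.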

[5] = system: Mus musculus; test: Antiamnesic activity in scopolamine-induced mouse assessed as latency time to enter dark room in training session at 10 mg/kg, ip treated 20 mins before training session by passive avoidance test; type: functional; details: route intraperitoneal; outline: as §2
[6] = system: Mus musculus; test: Antiamnesic activity in ip dosed mouse assessed as reversal of scopolamine-induced memory loss treated 20 mins before training session by passive avoidance test; type: functional; details: read-out: MED; outline: as §2
[7] = species on record: Mus musculus; test: Toxicity in mouse assessed as motor coordination after 45 mins by rotarod test; type: organism-based; details: in vivo, 0.75 h
Outline: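 Rota-rod: rod 30 cm long, 15 cm above the base, split into five sections, rotating at 16 rpm. Falls counted over 30 s. Mice with fewer than 3 or more than 6 falls in the pretest were rejected. Performance measured at pretest and 15, 30 and 45 min after test start. Compared with saline-treated mice.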

[8] = species on record: Mus musculus; test: Toxicity in mouse assessed as spontaneous motility and inspection activity after 5 mins by hole board test; type: organism-based; details: in vivo
Outline: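 Hole-board: 40 cm square plane with 16 holes of 3 cm, arranged 4×4. Each mouse placed centrally and free to move for […]. Photocells counted locomotion (spontaneous motility) and hole exploration, both as counts in 5 min. Compared with saline-treated mice.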

[9] = system: Mus musculus; test: Effect on passive avoidance in mouse assessed as latency time to enter dark room in retention session at 0.1 mg/kg, ip treated 20 mins before training session; type: functional; details: route intraperitoneal; outline: as §1
[10] = system: Mus musculus; test: Effect on passive avoidance in mouse assessed as latency time to enter dark room in training session at 0.1 mg/kg, ip treated 20 mins before training session; type: functional; details: route intraperitoneal; outline: as §1
[11] = system: Mus musculus; test: Antiamnesic activity in scopolamine-induced mouse assessed as latency time to enter dark room in retention session at 1.0 mg/kg, ip treated 20 mins before training session by passive avoidance test; type: functional; details: route intraperitoneal; outline: as §2
[12] = system: Mus musculus; test: Antiamnesic activity in scopolamine-induced mouse assessed as latency time to enter dark room in training session at 1.0 mg/kg, ip treated 20 mins before training session by passive avoidance test; type: functional; details: route intraperitoneal; outline: as §2
[13] = system: Mus musculus; test: Effect on passive avoidance in mouse assessed as latency time to enter dark room in retention session at 10 mg/kg, ip treated 20 mins before training session; type: functional; details: route intraperitoneal; outline: as §1
[14] = system: Mus musculus; test: Effect on passive avoidance in mouse assessed as latency time to enter dark room in training session at 10 mg/kg, ip treated 20 mins before training session; type: functional; details: route intraperitoneal; outline: as §1
[15] = system: Mus musculus; test: Antiamnesic activity in scopolamine-induced mouse assessed as latency time to enter dark room in retention session at 0.1 mg/kg, ip treated 20 mins before training session by passive avoidance test; type: functional; details: route intraperitoneal; outline: as §2
[16] = system: Mus musculus; test: Antiamnesic activity in scopolamine-induced mouse assessed as latency time to enter dark room in training session at 0.1 mg/kg, ip treated 20 mins before training session by passive avoidance test; type: functional; details: route intraperitoneal; outline: as §2
[17] = system: Mus musculus; test: Antiamnesic activity in scopolamine-induced mouse assessed as latency time to enter dark room in retention session at 0.01 mg/kg, ip treated 20 mins before training session by passive avoidance test; type: functional; details: route intraperitoneal; outline: as §2
[18] = system: Mus musculus; test: Antiamnesic activity in scopolamine-induced mouse assessed as latency time to enter dark room in training session at 0.01 mg/kg, ip treated 20 mins before training session by passive avoidance test; type: functional; details: route intraperitoneal; outline: as §2
[19] = system: Mus musculus; test: Antiamnesic activity in mouse assessed as reversal of scopolamine-induced memory loss at 10 mg/kg, ip treated 20 mins before training session by passive avoidance test; type: functional, organism-based; set-up: dose 10 mg/kg; outline: as §2
[20] = system: Mus musculus; test: Effect on passive avoidance in mouse assessed as latency time to enter dark room in training session at 1.0 mg/kg, ip treated 20 mins before training session; type: functional; details: route intraperitoneal; outline: as §1
[21] = system: Mus musculus; test: Effect on passive avoidance in mouse assessed as latency time to enter dark room in retention session at 1.0 mg/kg, ip treated 20 mins before training session; type: functional; details: route intraperitoneal; outline: as §1

Structure (SMILES) | minimal effective dose [2] | minimal effective dose [6] | Activity [7] | Activity [8] | Activity [19] | also measured
CC(=O)N[C@H]1CC[C@H](NS(=O)(=O)c2ccc(F)cc2)CC1 | 0.01 mg/kg | 10 mg/kg | Non-toxic | Non-toxic |  | Activity [1]: 52.8 s; Activity [3]: 19.2 s; Activity [4]: 26.3 s; Activity [5]: 17 s
CCC(=O)N[C@H]1CC[C@H](NS(=O)(=O)c2ccc(F)cc2)CC1 | 0.1 mg/kg | 1 mg/kg | Non-toxic | Non-toxic |  | Activity [9]: 56.3 s; Activity [10]: 16.9 s; Activity [11]: 16.4 s; Activity [12]: 17.5 s
CCC(=O)N[C@H]1CC[C@@H](NS(=O)(=O)c2ccc(F)cc2)CC1 | 10 mg/kg | 0.1 mg/kg | Non-toxic | Non-toxic |  | Activity [13]: 162.9 s; Activity [14]: 25.3 s; Activity [15]: 89.1 s; Activity [16]: 16.8 s
CC(C)S(=O)(=O)N(C)c1ccc(NC(=O)c2ccccc2)cc1 |  | 0.01 mg/kg | Non-toxic | Non-toxic |  | Activity [17]: 66.7 s; Activity [18]: 20.6 s
CC(C)S(=O)(=O)N1CCN2C(=O)c3ccccc3C2C1 (stereo not given) |  | 1 mg/kg | Non-toxic | Non-toxic |  | Activity [11]: 85.5 s; Activity [12]: 16.3 s
CCC(=O)Nc1ccc(NS(=O)(=O)c2ccc(F)cc2)cc1 |  |  | Non-toxic | Non-toxic | inactive | 
CCC(=O)Nc1ccc(NS(=O)(=O)C(C)C)cc1 |  |  | Non-toxic | Non-toxic | inactive | 
CC(C)S(=O)(=O)N(C)c1ccc(N(C)S(=O)(=O)c2ccc(F)cc2)cc1 | 1 mg/kg | 0.01 mg/kg | Non-toxic | Non-toxic |  | Activity [17]: 70.5 s; Activity [18]: 18.8 s; Activity [20]: 30 s; Activity [21]: 158.6 s
CC(=O)Nc1ccc(NC(=O)c2ccccc2)cc1 |  |  | Non-toxic | Non-toxic | inactive | 
CC(=O)N1CCN2C(=O)c3ccccc3C2C1 (stereo not given) |  |  | Non-toxic | Non-toxic | inactive | 
CC(C)S(=O)(=O)N[C@H]1CC[C@H](NC(=O)c2ccccc2)CC1 |  |  | Non-toxic | Non-toxic | inactive | 
CCC(=O)N[C@H]1CC[C@H](NC(=O)CC)CC1 |  |  | Non-toxic | Non-toxic | inactive | 
CC(C)S(=O)(=O)Nc1ccc(N(C)S(=O)(=O)c2ccc(F)cc2)cc1 | 1 mg/kg | 0.1 mg/kg | Non-toxic | Non-toxic |  | Activity [15]: 103.6 s; Activity [16]: 20.2 s; Activity [20]: 26.2 s; Activity [21]: 149.8 s
CCC(=O)N[C@H]1CC[C@@H](NC(=O)CC)CC1 | 10 mg/kg | 1 mg/kg | Non-toxic | Non-toxic |  | Activity [13]: 165.2 s; Activity [14]: 34.8 s; Activity [11]: 106.2 s; Activity [12]: 17.8 s
CC(=O)N1CCN(C(=O)c2ccccc2)CC1 |  | 10 mg/kg | Non-toxic | Non-toxic |  | Activity [4]: 119 s; Activity [5]: 11.3 s
CC(=O)Nc1ccc(NS(=O)(=O)c2ccc(F)cc2)cc1 |  |  | Non-toxic | Non-toxic | inactive | 
CC(C)S(=O)(=O)Nc1ccc(NC(=O)c2ccccc2)cc1 | 1 mg/kg | 10 mg/kg | Non-toxic | Non-toxic |  | Activity [4]: 88.1 s; Activity [5]: 16.8 s; Activity [20]: 22.1 s; Activity [21]: 116.7 s
CCC(=O)N[C@H]1CC[C@H](NC(=O)c2ccccc2)CC1 |  |  | Non-toxic | Non-toxic | inactive | 
CC(C)S(=O)(=O)N(C)c1ccc(N(C)C(=O)c2ccccc2)cc1 | 1 mg/kg | 0.01 mg/kg | Non-toxic | Non-toxic |  | Activity [17]: 91.8 s; Activity [18]: 20.7 s; Activity [20]: 19.6 s; Activity [21]: 123.6 s
CC(=O)N[C@H]1CC[C@H](NC(=O)c2ccccc2)CC1 |  |  | Non-toxic | Non-toxic | inactive | 
CC(=O)NC1CCN(S(=O)(=O)c2ccc(F)cc2)CC1 [SAPUNIFIRAM] | 0.1 mg/kg | 0.01 mg/kg | Non-toxic | Non-toxic |  | Activity [9]: 126.8 s; Activity [10]: 19.1 s; Activity [17]: 90.6 s; Activity [18]: 14.5 s
O=C(Nc1ccc(NS(=O)(=O)c2ccc(F)cc2)cc1)c1ccccc1 |  |  | Non-toxic | Non-toxic | inactive | 
O=C1c2ccccc2C2CN(S(=O)(=O)c3ccc(F)cc3)CCN12 (stereo not given) |  | 0.1 mg/kg | Non-toxic | Non-toxic |  | Activity [15]: 74.5 s; Activity [16]: 15.6 s
CC(=O)Nc1ccc(NS(=O)(=O)C(C)C)cc1 |  |  | Non-toxic | Non-toxic | inactive | 
CC(C)S(=O)(=O)N1CCN2C(=O)CCC2C1 (stereo not given) | 10 mg/kg |  | Non-toxic | Non-toxic |  | Activity [13]: 61.5 s; Activity [14]: 13.6 s
CC(C)S(=O)(=O)Nc1ccc(NS(=O)(=O)c2ccc(F)cc2)cc1 | 10 mg/kg | 1 mg/kg | Non-toxic | Non-toxic |  | Activity [13]: 125.2 s; Activity [14]: 21.1 s; Activity [11]: 76.3 s; Activity [12]: 19.1 s
CCC(=O)N1CCN2C(=O)c3ccccc3C2C1 (stereo not given) |  |  | Non-toxic | Non-toxic | inactive | 
O=C(N[C@H]1CC[C@H](NS(=O)(=O)c2ccc(F)cc2)CC1)c1ccccc1 |  |  | Non-toxic | Non-toxic | inactive | 
CC(C)S(=O)(=O)Nc1ccc(N(C)C(=O)c2ccccc2)cc1 | 0.1 mg/kg | 0.1 mg/kg | Non-toxic | Non-toxic |  | Activity [9]: 121 s; Activity [10]: 17.3 s; Activity [15]: 75.9 s; Activity [16]: 21.6 s
CC(=O)N[C@H]1CC[C@@H](NS(=O)(=O)c2ccc(F)cc2)CC1 | 10 mg/kg | 1 mg/kg | Non-toxic | Non-toxic |  | Activity [13]: 156.6 s; Activity [14]: 32 s; Activity [11]: 104.5 s; Activity [12]: 19.1 s
